# Assay outcomes from PubChem.
# HSF1 inh: HSF1 inhibition | NIH3T3-HGL HSE-luciferase, MG132-induced, luminescence 8 h; hits give low values | activity change, negative = inhibition, % at 7.5 µM (by protocol) | 300,000 compounds, 0.77% hits | AID 2098;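 active means more than half of replicate wells show activity change below -50%, luminescence cut by over half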;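 further: luciferase reports HSF-1 transcriptional activity via heat shock element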
# T cruzi repl: T. cruzi replication inhibition; AID 1885; 300,000 compounds, 1.4% hits; T. cruzi beta-gal in NIH3T3, luminescence, 90 h; inhibition, % (test concentration not listed);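 active means mean inhibition across valid replicates above about 55%, limit read from the data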;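 further: signal also drops with host cell toxicity which is not excluded here; higher percent means less beta-gal luminescence so fewer parasites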
#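 System: Mouse NIH/3T3 fibroblasts infected with β-gal-expressing T. cruzi Tulahuen C4 | Quantity: NIH/3T3 cells, 5,000 per well | Reagent: 5000 reporter trypomastigotes per well | Dosing: Compound pinned at 50 nL/well, DMSO | Schedule: 3 h host attachment, then at least 90 h co-culture | Detection: GalScreen luminescence, 60 min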
# HSF-1 act: increases HSF-1 driven luciferase reporter signal | activation, % at 9 µM | NIH3T3-HGL HSF-1 luciferase reporter, MG132, 8 h; 100% = twice DMSO control signal | 300,000 compounds, 1.7% hits;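 active means mean replicate activation of at least 50% with a set share of replicates each reaching 50%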
# Hsp70 activator: transcriptional activators of Hsp70; HeLa Hsp70 promoter luciferase reporter, luminescence; scaled: vehicle 0, proteasome-inhibitor control 100%; activation, % at 10 µM; 200,000 compounds, 0.04% hits; AID 1203;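 active means activation above the mean across all tested compounds plus 3 SD, cutoff set per campaign, cut at about 5.5% in these data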
# L major viab: inhibitors of Leishmania major promastigote growth. Leishmania major promastigotes, resazurin fluorescence viability. inhibition, % at 10 µM. 200,000 compounds, 9% hits. AID 1063; in the data active means inhibition above about 50%;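 further: promastigotes grown with compound for 44 hours at 28 °C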
# Numbers stand for hits; - = inactive; ? = inconclusive; . = no result given. Many of the other results were omitted from the sample, so hits are more common in it than they were.
SMILES,HSF1 inh,T cruzi repl,HSF-1 act,Hsp70 activator,L major viab
Cc1cc(C)c(S(=O)(=O)N2CCOC2CNC(=O)C(=O)NCc2ccncc2)c(C)c1 (centres undefined),-,-,-,.,.
O=C(CCS(=O)(=O)c1ccccc1)Nc1ccccc1F,-,-,-,-,-
COC(=O)c1ccc(NC(=O)C2CC3CCC2C3)cc1 (centres undefined),-,-,-,.,.
COCCNC(=S)Nc1ccc2nc(N3CCOCC3)cc(C)c2c1,-,-,-,.,.
COc1ccc(-n2nc(C#N)c(Cl)cc2=O)cc1,.,.,.,-,99
Cc1ccc2c(Cl)cc(Cl)c(OCC(=O)Nc3cccc(S(N)(=O)=O)c3)c2n1,-,-,-,-,71.3
COc1ccc(-c2csc3nc(-c4ccccc4OC)oc(=O)c23)cc1,-,-,91,-,-
Cc1cccnc1NC(=O)CN1C(=O)NC(C)(c2ccc3ccccc3c2)C1=O (centres undefined),-,-,-,.,.
CN(C)CCN1CCc2ccccc21,-,-,-,-,78
Cn1cc(Br)c(C(=O)Nc2sc3c(c2C#N)CCC3)n1,-,-,-,.,.
Cc1ccc(-c2nn(C)c(=O)c3ccccc23)cc1CNC(=O)NC1CCCCC1,-,-,-,.,.
CCOc1cc(S(=O)(=O)NCCCN2CCOCC2)ccc1F,-,-,-,.,.
CCOC(=O)c1ccc(NC(=O)CN2C(=O)C(CC)SC(CC)C2=O)cc1 (centres undefined),-,-,-,-,-
O=C(Cc1ccccc1)Nc1ccc(N2CCOCC2)cc1N1CCOCC1,-,-,-,-,-
COC(=O)C(c1ccccc1)C1(O)CC(C)N(C)CC1C (centres undefined),-76.1,-,-,.,.
Cc1cc(C)cc(N=c2c([N+](=O)[O-])nn(-c3ccc(Cl)cc3)n2O)c1,-,59,-,-,95
COc1ccc(N=c2oc3ccc(OC)cc3cc2-c2nc3ccccc3[nH]2)cc1,-,-,58,-,-
CC(=O)N1N=C(c2cccc(Br)c2)OC12CCCC2,-,-,-,-,-
O=[N+]([O-])c1ccccc1CCc1cnc(Cl)s1,-63.3,-,-,.,.
CNC(=O)c1[nH]nc2c1CCc1cc(OC)ccc1-2,-,-,-,.,.
COc1ccccc1NS(=O)(=O)c1cc(NC(=O)c2cc[n+]([O-])cc2)ccc1N1CCCC1,-,-,-,-,-
CNc1ccc(C(=O)N2CCN(S(=O)(=O)c3ccc4c(c3)OCCCO4)CC2)cc1[N+](=O)[O-],-,-,-,.,.
O=C(OCC(=O)N1CCc2ccccc2C1)c1cc(=O)[nH]c2ccccc12,-,-,-,.,.
Cc1[nH]c2ccccc2c1CN1CCc2ccccc2C1,-,-,-,-,100
Cc1cc(C(=O)OCC(=O)Nc2c(Cl)cccc2C(F)(F)F)c(C)o1,-,-,-,.,.
SMILES,HSF1 inh,T cruzi repl,HSF-1 act,Hsp70 activator,L major viab
O=C(NNc1cc(N2CCOCC2)nc(N2CCOCC2)n1)c1ccc(Cl)c(Cl)c1,-,-,-,-,-
Cc1cc(C)cc(NC(=O)CSc2ncc(S(=O)(=O)c3ccccc3)c(=O)[nH]2)c1,-,-,-,-,53
O=C(Nc1ccc(Br)cc1)c1cc2ccccn2n1,-,-,71,.,.
Cc1ccc(NC(=O)c2ccco2)c(NC(=O)c2ccccc2)c1,-,-,-,.,.
CC(C)C(NC(=O)c1ccccc1)c1nnc(SCC(=O)NC2CCCC2)n1C (centres undefined),-,-,-,.,.
O=C(c1ccc(Cl)c(S(=O)(=O)N2CCc3ccccc3C2)c1)N1CCN(c2ccccc2)CC1,-,-,-,-,-
O=C(c1ccc(CNS(=O)(=O)c2ccccc2)cc1)N1CCN(Cc2ccccc2)CC1,-,-,-,-,72
O=C(/C=C/c1ccc(Br)cc1)c1ccc(NC2=NCCCS2)cc1,-,-,-,-,100.3
COc1ccc(-c2csc3ncnc(N4CCN(c5ccc(OC)cc5)CC4)c23)cc1,-,-,-,.,.
Cc1cc(N2CCN(C)CC2)ccc1NC(=O)c1cccc(S(=O)(=O)N2CCc3ccccc3C2)c1,-,75.3,-,-,97.6
S=C(NCC1CCCO1)N1CCN(c2nc(-c3ccccc3)cs2)CC1 (centres undefined),-,-,-,-,-
COc1ccc(-n2c(=S)[nH]c3cc(C(=O)NC4CCCCC4)ccc3c2=O)c(OC)c1,-,-,60,-,-
O=[N+]([O-])c1ccc2nc(-c3ccc(Cl)cc3)[nH]c2c1,-,-,79.8,-,-
CC/C(=C\c1oc2cc3ccccc3cc2[n+]1CC)Nc1ccccc1,-,-,-,-,100.3
CN(CC(=O)Nc1cccc(F)c1)C(=O)CNS(=O)(=O)c1ccc(N(C)C)c([N+](=O)[O-])c1,-,-,-,.,.
Cc1cc(Cl)cc(C)c1OCCCCn1ccnc1,-,?,-,-,100
Cc1ccc(-c2nnc(-c3ccccc3)c(N3CCOCC3)n2)cc1,-,-,-,-,-
CN(C)S(=O)(=O)c1ccc(N2CCCC2)c(C(=O)Nc2nc(-c3ccc(F)c(F)c3)cs2)c1,-,-,-,-,52
Oc1cccc(C(Nc2nccs2)c2ccc3cccnc3c2O)c1 (centres undefined),-,92,-,-,100
COc1ccc(C(=O)NNS(=O)(=O)c2ccccc2)cc1OC,-,-,-,.,.
C#CC[N+](C)(C)CCCCCCCCCC,-,-,-,-,58
Clc1ccc(OCc2nnc(-c3ccccc3Br)o2)c(Cl)c1,-,-,61,-,-
CCNC(=S)N(CCCO)Cc1cc2cc3c(cc2[nH]c1=O)OCCO3,-,-,-,.,.
COC(=O)C1=C(CN2CCCc3ccccc32)NC(=O)NC1c1ccc(F)cc1 (centres undefined),-70.7,-,-,-,-
Cc1ccc(S(=O)(=O)N2CCC(C(=O)OCC(=O)N3CCCC3=O)CC2)cc1C,-,-,-,.,.
SMILES,HSF1 inh,T cruzi repl,HSF-1 act,Hsp70 activator,L major viab
COC(=O)CN1C(=O)Nc2ccc(C)cc2C1c1ccccc1 (centres undefined),-70.0,-,-,-,-
CCOc1ccccc1NC(=O)CN1CCC(C(=O)c2ccc(F)cc2)CC1,-,-,-,.,.
Cc1ccc(S(=O)(=O)N2CCOCC2)cc1C(=O)Nc1ccc2c(c1)CCC2,-,-,-,-,52.3
COc1ccc(OC)c(NC(=S)NCCCN2CCOCC2)c1,-,-,-,-,62
COc1ccc(C(=O)CCN2CCCCCC2)cc1,-,-,-,-,85.2
CCOC(=O)c1sc(NC(=O)C(C)Sc2nc(N)cc(=O)[nH]2)nc1C (centres undefined),-,-,-,-,-
Cc1cc(NC(=O)c2cccc([N+](=O)[O-])c2)no1,-,-,-,.,.
CN(C)CCCN(C(=O)c1ccco1)c1nc2ccc(F)cc2s1,.,-,.,-,-
Cc1cccn2c(CN(C)CC3Cc4ccccc4O3)c(C(=O)N3CCCCC3)nc12 (centres undefined),-,-,-,-,-
O=c1cc(CN2CCN(C/C=C/c3ccccc3)CC2)c2cc(O)ccc2o1,-,57.7,-,-,51.0
CC(C)Oc1ccc(C(CC(=O)O)NC(=O)C(Sc2ccccc2)c2ccccc2)cc1 (centres undefined),-,-,-,-,-
CC(C)[C@H](NC(=O)c1ccco1)C(=O)N(C)Cc1ccc(C(F)(F)F)cc1,-,-,-,.,.
CC[C@H](C)/C=C/C1=CC2=C(Cl)C(=O)[C@@]3(C)OC(=O)C(C(=O)[C@H](C)[C@@H](C)O)=C3C2=CO1,-,-,-,.,.
CCn1c2ccccc2c2cc(N)ccc21,-,-,-,-,78.3
O=C(Nc1nccs1)c1cccc(NC(=O)c2ccco2)c1,-,-,-,-,97
